One experiment has as its system tumors. The note with it: cited from earlier work.
For another experiment, the system named is MDA-MB-435 tumors. Kind of experiment: Tumor immunohistochemistry. The class given is in vivo, athymic nude mice. A digest of the protocol: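 Fat-pad MDA-MB-435 tumors came from mice given vehicle or oral test compound (12.5 mg/kg twice daily) and were harvested on days -1, 1, 4 and 11. Frozen 5 μm OCT sections were fixed in ice-cold acetone (10 min) and blocked in 10% goat serum (30 min). They were stained 1 h with hamster anti-integrin β3 and rat anti-CD31 (1:100), then Cy3/FITC secondaries (1:100), and read by fluorescence microscopy. H&E sections were examined for blood vessels.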

Another experiment deals with PC-3 prostate tumors. The following applies: xenografted PC-3 model; cited from earlier work.
The next experiment concerns U87MG gliomas. The following applies: xenografted U87MG model; cited from earlier work.
The test system of the next experiment is integrin αvβ3. Kind of experiment: ^99mTc-3P-RGD2 SPECT/CT tumor uptake during linifanib therapy, MDA-MB-435 model. The class given is in vivo, athymic nude mice. The method, boiled down:
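Size-matched groups (n = 5; mean tumor 180 ± 90 mm3) of female nude mice with fat-pad MDA-MB-435 tumors received vehicle (0.15% HPMC, 2% ethanol, 5% Tween 80, 20% PEG400, 73% saline) or test compound at 12.5 mg/kg orally twice daily (>8 h apart) from day 0. Radiotracer (>95% radiochemical purity, in saline) was given i.v. Multi-pinhole SPECT/CT on days -1, 1, 4 and 11 was quantified as %ID and %ID/cm3.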

In experiment [1] the test system is pre-clinical tumor models. The note with it: variety of pre-clinical tumor models; cited from earlier work.
Experiment [2] concerns VEGF and PDGF receptor families. The note with it: in vitro; cited from earlier work.
The test system of a further experiment is tumor. The note with it: 2 days after sunitinib therapy; cited from earlier work.
For a further experiment, the system named is integrin αvβ3 and αvβ5. The following applies: low concentrations; cited from earlier work.
Setting [3] is: 12.5 mg/kg orally twice daily, as early as 24 h, SPECT/CT quantification, n = 5.

For `Cc1nc(Nc2ncc(C(=O)Nc3c(C)cccc3Cl)s2)cc(N2CCN(CCO)CC2)n1` [dasatinib], the “uptake of ^64Cu-DOTA-RGD in the treated tumors” value in the experiment with tumors is “significantly reduce”.

Consider `Cc1ccc(F)c(NC(=O)Nc2ccc(-c3cccc4[nH]nc(N)c34)cc2)c1` [linifanib], for which the blood vessel density result in the experiment on MDA-MB-435 tumors (H&E staining of tumor slices, within 24 h after initiation of linifanib therapy) was “dramatically reduced”. Also, in the experiment on MDA-MB-435 tumors (IHC staining of tumor slices, after 24 h of linifanib therapy), the “integrin αvβ3 on neovasculature” value is listed as “disappeared almost completely”. Besides, the “tumor cell integrin αvβ3 expression level” value in the experiment on MDA-MB-435 tumors (IHC staining of tumor slices, during the 11-day period of linifanib therapy) was “decreased steadily”. In addition, the “tumor volume or tumor uptake of ^99mTc-3P-RGD2 after linifanib treatment” value in the experiment with PC-3 prostate tumors is “no significant changes”. Also, in the experiment on U87MG gliomas, the “tumor uptake (%ID and %ID/cm^3) and T/M ratios of ^99mTc-3P-RGD2 after linifanib treatment” value is on record as “significant decrease”. Also, in the experiment on integrin αvβ3 (setting [3]), the “%ID tumor uptake of ^99mTc-3P-RGD2 in linifanib-treated group” value is given as “dramatic reduction” and the “%ID/cm^3 tumor uptake of ^99mTc-3P-RGD2 in linifanib-treated group” value is “dramatic reduction”. In addition, the “tumor uptake (%ID and %ID/g) of ^99mTc-3P-RGD2 in linifanib-treated group” value with integrin αvβ3 (over the next 10 days after the first 24 h of linifanib therapy) is listed as “steady tumor uptake reduction”. In experiment [1], the “effect on tumors in vivo” value is on record as “pronounced regression of tumors”. In [2], the “phosphorylation of members of VEGF and PDGF receptor families” value is “inhibit the phosphorylation”.

Take `CCN(CC)CCNC(=O)c1c(C)[nH]c(/C=C2\C(=O)Nc3ccc(F)cc32)c1C` [sunitinib]: the “tumor uptake of [^18F]AH111585 after sunitinib therapy” value in the experiment with tumor is recorded as “significantly reduced”.

For Cilengitide, in the experiment with integrin αvβ3 and αvβ5, the “effect on tumor growth and angiogenesis” value was “stimulate tumor growth and angiogenesis”.

These data come from PMC3841333 (Theranostics, 2013).
